# Compounds with a hit are over-represented: about 4.7% of the library has one in this group of screens.
# IMP-1 inh: inhibitors of Pseudomonas aeruginosa IMP-1 metallo-beta-lactamase; purified IMP-1, nitrocefin hydrolysis, epi-absorbance fluorescence; inhibition, % at 5.6 µM; 0.45% of 290,000 active; AID 1556;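 active means inhibition above the mean plus 3 SD of all compounds in the same screening run, cut at about 4.5% in these data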;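 further: 0% = IMP-1 with DMSO and 100% = DMSO wells lacking enzyme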
#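 Assay system: purified recombinant IMP-1 beta-lactamase. Input: IMP-1 0.2 nM before substrate addition. Buffer or medium: Zinc- and detergent-supplemented HEPES buffer, pH 7.1. Schedule: 25 °C, 15 min preincubation, 25 min reaction. Signal: Epi-absorbance fluorescence, 480 nm excitation, 530 nm emission. Evaluation: percent inhibition from optical density relative to buffer-blank wells.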
# 697 NFkB inh: inhibitors of the PMA/ionomycin-induced NF-kB reporter in 697 B cells; 697 B-cell NF-kB luciferase reporter, 16 h; 0.33% of 330,000 active; inhibition, % at 4 µM; in the data active means inhibition above about 35%
# Jurkat NFkB inh: lowers PMA/ionomycin-induced NF-kB signal in Jurkat cells. PMA/ionomycin-induced NF-kB luciferase reporter, luminescence. inhibition, % at 4 µM. 0.53% of 330,000 active; in the data active means inhibition above about 50%
# VIM-2 inhibitor: blocks Pseudomonas aeruginosa VIM-2 metallo-beta-lactamase | purified VIM-2, nitrocefin hydrolysis, epi-absorbance fluorescence | AID 1527 | inhibition, % at 5.6 µM | 0.89% of 290,000 active;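 active means inhibition above the mean of all tested compounds plus 3 SD, cutoff set per screening run, cut at about 7.5% in these data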;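 further: red hydrolysis product quenches plate fluorescence so inhibitors raise well fluorescence; 0% = enzyme with DMSO and 100% = DMSO without enzyme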
# Mdm2-MdmX inh: human Mdm2/MdmX binding inhibition. 3% of 330,000 active. SaOS-2 split-luciferase Mdm2/MdmX complementation, luminescence. AID 485346. inhibition, % at 8 µM. O15151+Q00987;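 active means inhibition of at least 50% at 8 µM in the primary screen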
# Target sequence (O15151 whole entry, looked up): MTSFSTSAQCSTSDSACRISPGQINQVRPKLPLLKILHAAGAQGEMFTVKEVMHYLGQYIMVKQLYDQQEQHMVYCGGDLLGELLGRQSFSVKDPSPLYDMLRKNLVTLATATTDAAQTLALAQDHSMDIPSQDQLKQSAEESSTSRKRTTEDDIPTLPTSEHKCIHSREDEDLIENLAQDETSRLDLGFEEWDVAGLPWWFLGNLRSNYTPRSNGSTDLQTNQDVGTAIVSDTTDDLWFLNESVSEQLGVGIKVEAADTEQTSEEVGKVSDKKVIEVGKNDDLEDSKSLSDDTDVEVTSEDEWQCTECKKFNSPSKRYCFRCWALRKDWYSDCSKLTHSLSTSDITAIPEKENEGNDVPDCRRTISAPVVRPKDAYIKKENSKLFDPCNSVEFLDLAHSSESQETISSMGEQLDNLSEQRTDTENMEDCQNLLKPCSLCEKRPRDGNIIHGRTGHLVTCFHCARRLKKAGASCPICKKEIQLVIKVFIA
# Target sequence (Q00987 whole entry, looked up): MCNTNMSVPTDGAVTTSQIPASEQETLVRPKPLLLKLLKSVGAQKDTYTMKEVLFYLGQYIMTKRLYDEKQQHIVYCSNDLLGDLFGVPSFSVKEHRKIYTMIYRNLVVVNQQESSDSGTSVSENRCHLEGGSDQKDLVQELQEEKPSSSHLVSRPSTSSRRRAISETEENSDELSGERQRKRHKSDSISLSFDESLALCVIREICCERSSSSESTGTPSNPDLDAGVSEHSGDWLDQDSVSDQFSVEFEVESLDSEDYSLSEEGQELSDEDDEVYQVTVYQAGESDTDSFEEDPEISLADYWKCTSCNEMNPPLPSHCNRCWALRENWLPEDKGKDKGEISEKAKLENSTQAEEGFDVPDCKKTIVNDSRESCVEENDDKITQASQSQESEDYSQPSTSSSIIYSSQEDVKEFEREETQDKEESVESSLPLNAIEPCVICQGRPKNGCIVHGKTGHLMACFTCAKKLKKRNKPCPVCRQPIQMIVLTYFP
# aSyn 5UTR inh: 5' untranslated region of α-synuclein, MLPCN primary screen. inhibition, % (tested at 7.5 µM). 0.82% of 300,000 active. alpha-synuclein 5'UTR reporter, inhibitor activity; in the data active means inhibition above about 60%;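 further: H4 neuroglioblastoma cells stably carrying SNCA 5'UTR luciferase fusion; 0% = DMSO wells and 100% = positive control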
# * = called active by the depositor; / = no result given.
SMILES,IMP-1 inh,697 NFkB inh,Jurkat NFkB inh,VIM-2 inhibitor,Mdm2-MdmX inh,aSyn 5UTR inh
CC(Cl)C(=O)N1c2ccccc2CCc2ccccc21 (stereo unspecified),-3,-11,13,-1,9,-15
CNS(=O)(=O)c1ccc2c(c1)C(=O)c1cc(S(=O)(=O)NC)ccc1CC2,/,-11,6,/,-1,/
CCn1cc(C(=O)NCc2ccco2)c(=O)c2cc(S(=O)(=O)N3CC(C)CC(C)C3)ccc21 (stereo unspecified),-4,-6,32,-4,37,82*
C/C(=N\NC(=O)c1ccc(O)cc1)c1ccc2c(c1)OCCO2,/,-20,-28,/,4,/
O=C(Nc1ccccc1)Nc1n[nH]c2nnc(-c3ccccc3)c(-c3ccccc3)c12,21*,-2,5,0,3,26
O=C1N=C(N2CCCCC2)S/C1=C\c1ccc(Br)cc1,4.7*,-23,7,3,-22,-128
Nc1oc2ccccc2c1C(=O)Cc1ccccc1O[C@@H]1O[C@H](CO)[C@@H](O)[C@H](O)[C@H]1O,/,16,12,/,2,-1
CCc1ccc(OCc2cccc(C(=O)N/N=C\c3cnn(C)c3C)c2)cc1,6.4*,-121,-31,-2,8,-51
COc1ccccc1CNC(=O)CN1C(=O)NC2(CCCCCCC2)C1=O,/,2,-8,/,10,/
CCN1CCN(C(=O)c2cc3c(=O)oc4ccc(C)cc4c3s2)CC1,-2,-14,-4,8.4*,-42,-19
COCCCN=C1NN=C(c2cc(C)n(Cc3ccco3)c2C)CS1,-1,-130,13,-2,39,94*
COc1ccc2c(c1)c1nc3ccccc3nc1n2Cc1ccc(OC(C)C)c(OC)c1,0,22,10,0,-19,32
Nc1ncnc(N)c1N=Nc1ccccc1,-3,26,2,-3,19,112*
Cn1c(=O)c(N)c2c3c(c(Br)ccc31)C(=O)c1ccccc1-2,0,-2,9,8.4*,44,26
CC(=O)Nc1ccc2c(c1)CCc1ccccc1-2,-2,-72,-46,-1,-3,-60
COc1ccccc1-n1c(C)c2c(OC)cccc(=O)c2c1C,1,-8,-4,9.2*,-5,-4
COCC(C)n1c(SCC(=O)NC(=O)Nc2ccc3c(c2)OCCO3)nc2ccccc2c1=O (stereo unspecified),5.5*,-13,-10,-1,-19,-58
O=C(O)C1CCN(C(=O)Cc2ccccc2)CC1,-3,2,15,-4,0,5
CC(=O)Nc1nc2ccccc2n1CCOc1ccccc1Cl,-1,-24,-1,-3,49,73*
Cc1nn(Cc2c(Cl)cccc2Cl)c(C)c1NC(=O)c1cnn2c(C(F)F)cc(-c3ccccc3)nc12,-3,-31,8,-1,35,1
Cc1scc(C(=O)N/N=C/c2ccc([N+](=O)[O-])o2)c1C,-4,12,-1,-3,21,85*
N#C/C(=N\Nc1ccccc1)C(=N)N1CCCCCC1,-1,-118,-98,1,-50,-171
Cn1c(C(=O)NCCCN2CCc3ccccc3C2)cc2c(=O)n(C)c3ccccc3c21,-3,2,-15,9.8*,31,-10
CC(=NCCCn1ccnc1)C1=C(O)c2ccccc2C1=O,-4,21,-1,12*,-3,-13
Cc1ccccc1-c1cn(-c2ccccc2)c(=S)[nH]1,-2,-9,-2,-3,1,-1
SMILES,IMP-1 inh,697 NFkB inh,Jurkat NFkB inh,VIM-2 inhibitor,Mdm2-MdmX inh,aSyn 5UTR inh
Cc1ccc(NC(=O)COc2ccc3c(c2)CCC3)nc1,/,8,-85,/,-16,-98
COc1cccc(-c2cc(C(F)(F)F)nc(N3CCC(C)CC3)n2)c1,4.5*,-1,1,-2,-7,8
O=C(CCc1ccccc1)NNC(=O)COc1ccccc1Cl,-3,1,12,-5,-11,-12
O=C(CN1C(=O)c2ccccc2S1(=O)=O)c1ccccc1F,1,0,-3,2,21,82*
Cc1ccc(C(=O)N/C(=C\c2ccc(-c3ccc([N+](=O)[O-])cc3)o2)C(=O)NC2CCS(=O)(=O)C2)cc1 (stereo unspecified),-2,16,-6,1,4,24
CC(=O)c1cccc(Nc2cc(C)nc3ccc(C)cc23)c1,-5,-9,39,9.8*,29,-7
N#Cc1ccc(NC(=O)Cn2cnc([N+](=O)[O-])c2)cc1,-6,-9,13,0,-24,-5
CCCc1cc(=O)oc2c(C)c(OCC(=O)NCCN3CCOCC3)ccc12,0,4,7,3,0,-4
Cc1ccc(-c2nc3n(n2)Cc2ccccc2-3)cc1,-1,-236,-73,0,-4,50
Clc1ccccc1-c1nnc(-c2ccccc2Cl)o1,-2,-125,-76,0,-53,-158
Cc1ccc(S(=O)(=O)NC(=O)N(CCC#N)Cc2ccccc2)cc1,-2,12,15,-3,9,-11
O=C(NCCCn1ccnc1)C(=O)NCC1OCCN1S(=O)(=O)c1ccc2c(c1)OCCO2 (stereo unspecified),5.1*,-17,-10,1,-49,8
Cc1ccc(C2/C(=C(/O)c3cnn(-c4ccccc4)c3C)C(=O)C(=O)N2CCN2CCOCC2)o1 (stereo unspecified),-1,-67,-35,-2,-3,-121
COc1cc(OC)c(OC)cc1/C=C1\Oc2cc(OCC(=O)N3Cc4ccccc4C[C@H]3C(=O)O)ccc2C1=O,3,2,8,12*,-4,9
COc1ccccc1Nc1nc(-c2sc(NC(=O)c3ccco3)nc2C)cs1,-2,-27,13,-2,13,38
NC(=O)c1cc([N+](=O)[O-])ccc1NCc1ccc(N)cc1,/,27,11,/,31,/
CCCCc1nc2cc(C(=O)NC(C)c3cnn(C)c3)ccc2o1 (stereo unspecified),25*,-70,-68,-1,-43,-77
CCOc1ccccc1Nc1ncnc2ccc(Br)cc12,-2,-15,16,2,20,18
O=C1c2cccnc2C(=O)N1Cc1ccc(S(=O)(=O)N2CCN(c3ccc(Cl)cc3)CC2)cc1,2,-25,5,8.5*,7,4
Cc1ccc(CSc2ncnc3ccccc23)cc1,-3,-9,-7,-4,17,-30
Cc1ccc(N)cc1NC(=O)CN1CCOCC1,-3,33,0,0,20,14
Cc1ccc(-c2cc(=O)[nH]c3ccccc23)cc1,-4,-14,-20,-3,36,38
C/C(CCN1CCCCc2nc(C)c(C)cc21)=N\O[C@@H](C)CN1CCCCc2nc(C)c(C)cc21,-3,-18,5,-2,-14,-1
CCOC(=O)C1CCN(C(=O)NS(=O)(=O)c2ccc(C)cc2)CC1,9.6*,15,-17,0,-13,28
Cc1cc(N/N=C/c2ccc(O)cc2O)nc(-c2ccccc2O)n1,-2,/,/,-3,/,75*

# Compound activity from PubChem BioAssay.
